# Assay outcomes as filed in PubChem BioAssay.
# SENP6 inh – SENP6 protease inhibition. Q9GZR1. Recombinant SENP6 catalytic domain, aminoluciferin luminescence. inhibition, % at 10 µM. hit rate 1.8% among 330,000. AID 2599;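 active = inhibition above about 50% at the single tested dose, limit read from the data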;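 note: plate controls were DMSO wells with enzyme for no effect and DMSO wells lacking enzyme for full effect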
# SENP7 block – inhibitors of human SENP7 protease; hit rate 1.5% among 330,000; recombinant SENP7, Z-RLRGG-aminoluciferin luminescence, 40 min; Q9BQF6; AID 434973; inhibition, % at 5 µM;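 active = inhibition above about 50% at the single test dose, limit read from the data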;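 note: plate controls were DMSO with enzyme for no effect and no enzyme buffer wells for full effect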
# SENP8 block-1 – inhibitors of human SENP8 protease; Q96LD8; recombinant SENP8, Nedd8 substrate fluorescence; inhibition, % at 20 µM; hit rate 0.64% among 360,000; in the data active = inhibition mostly above about 40%, no sharp cut-off; inactive = mostly below about 27%
# Target sequence (Q96LD8 whole entry, looked up): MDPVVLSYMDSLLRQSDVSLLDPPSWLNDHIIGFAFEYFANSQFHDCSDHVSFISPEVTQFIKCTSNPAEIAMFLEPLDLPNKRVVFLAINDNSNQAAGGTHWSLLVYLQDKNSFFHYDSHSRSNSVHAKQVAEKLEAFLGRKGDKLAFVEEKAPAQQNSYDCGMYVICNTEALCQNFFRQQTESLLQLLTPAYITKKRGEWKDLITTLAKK
# SENP8 block-2 – inhibitors of human SENP8 protease. AID 2540. Q96LD8. purified SENP8, Z-RLRGG-aminoluciferin cleavage, luminescence. inhibition, % at 10 µM. hit rate 1.2% among 330,000; in the data active = inhibition above about 50%
# SENP1 FRET inh – blocks the human SENP1 SUMO protease catalytic domain; Q9P0U3; recombinant SENP1 catalytic domain, CyPet-SUMO1-YPet FRET cleavage; inhibition, % at 10 µM; hit rate 0.21% among 360,000;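 active = inhibition at least 30% at 10 µM, raw YFP signal under a set limit, fluorescence ratio 0.5 to 1.5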;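 note: 0% = enzyme with DMSO and 100% = no enzyme wells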
#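 Assay system: hSENP1 catalytic domain, recombinant. Amount: SENP1 enzyme, 20 pM final. Schedule: 50 min reaction, RT, dark. Technique: FRET, CFP and YFP emission. Control set: no-enzyme wells low, DMSO-plus-enzyme wells high control.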
# * marks the source's active call; other numbers are inactive results; / = no result shown. Only some compounds are listed: those with a hit (about 2.5% of all), similar ones and a draw of the others.
SMILES,SENP6 inh,SENP7 block,SENP8 block-1,SENP8 block-2,SENP1 FRET inh
Cc1cc(C)cc(-n2nnc(C(=O)NCc3ccccc3Cl)c2N)c1,2,-11,26,-7,-1
O=C(CN1CCCC1)Nc1c(Cl)cccc1Cl,15,1,3,7,2
O=C(Nc1nc2c(Br)cccc2s1)C1CC1,0,11,10,-10,-2
Cc1ccc(NS(=O)(=O)c2cc([N+](=O)[O-])ccc2NNC(=S)Nc2cc(C)ccc2C)c(C)c1,8,5,33,-1,62*
NC(Cc1ccc(Cl)cc1)c1csc(Nc2cc(NCCCO)ncn2)n1 (stereo not given),/,/,-4,/,-6
Cc1ccc(CNC(=O)c2ccc3c(=O)[nH]c4c(C(=O)NCC5CCCO5)sc(=S)n4c3c2)cc1 (stereo not given),-6,-3,28,-4,39*
CC(C)c1ccc(NC(=O)C2(C)Cc3c(-c4ccc5c(c4)OCO5)ccnc3O2)cc1 (stereo not given),/,/,-61,/,0
Cc1nc2ccccc2c(=O)n1/N=C/c1c(O)ccc2ccccc12,5,2,0,-2,-22
COc1ccccc1/C=C1\SC(=O)N(CCC(=O)N2CCCCC2CCO)C1=O (stereo not given),2,-5,-33,-9,-3
CCc1ccc(C(=O)NNc2ccc(F)cc2F)cc1,-3,10,6,-4,5
O=C1c2cccc3c2C2(O)c4c1cccc4C(=O)c1cccc(c12)C3=O,/,/,6,/,3
O=[N+]([O-])c1ccc(O)c(/C=N/NC2=NS(=O)(=O)c3ccccc32)c1,86*,95*,-103,82*,-23
Oc1[nH]c2ccccc2c1C=Nc1ccccc1,67*,62*,38,46,-3
COc1cc(C2Nc3cccc4cccc(c34)N2)cc(OC)c1O,19,98*,58*,8,-7
Cc1ccc(NC(=O)CCCn2nc(C)c3c(C)n(-c4ccccc4)nc3c2=O)c(Cl)c1,0,-4,15,2,1
CN=c1sc2c(n1C)C(=O)c1ccccc1C2=O,/,/,73*,/,1
Oc1[nH]c2ccccc2c1N=Nc1ccccn1,/,/,21,/,8
CC1=NN(c2ccccc2)C(=O)/C1=C\C=C\c1ccccc1,-2,2,32,3,2
CC(/C=N/NC(=O)c1sc(N)nc1C)=C\c1ccccc1,36,69*,-162,-1,3
COc1ccc(C(=O)NNC(=O)CSc2nnc(C3CC3)n2C)cc1,-4,8,-1,2,1
Cc1ccc(CNc2ccc(O)cc2)cc1,48,5,72*,44,2
O=c1c(O)c(-c2ccc(O)c(O)c2)oc2cc(O)cc(O)c12,53*,3,33*,28,64
CCOC(=O)C1=CCN(S(=O)(=O)c2ccc(C)cc2)C1c1ccc(Cl)cc1 (stereo not given),/,/,3,/,1
COc1ccc(-c2cccc(C(=O)Nc3ccc(C)cc3)c2)cc1,-3,3,8,5,1
COc1cccc2c1C(=O)c1c(O)c3c(c(O)c1C2=O)C[C@@](O)(C(=O)CO)C[C@@H]3O[C@H]1C[C@H](N)[C@H](O)[C@H](C)O1,7,13,26,9,97*
SMILES,SENP6 inh,SENP7 block,SENP8 block-1,SENP8 block-2,SENP1 FRET inh
CCOc1ccc(NC(=O)c2nn(C)cc2Br)cc1,24,21,2,-5,1
Nc1[nH]n2c(=O)c3c(nc2c1N=Nc1ccccc1)CCCC3,6,-4,53*,3,4
Cc1[nH]c2c(C)cccc2c1CCNC(=O)c1ccc2c(c1[N+](=O)[O-])C(=O)c1ccccc1C2=O,-3,6,43*,7,1
CN1CCn2cnc(C(=O)N[C@@H](Cc3ccccc3)C(=O)OC(C)(C)C)c2C1=O,/,/,-29,/,-1
COc1ccc(NC(=S)NNc2ccc([N+](=O)[O-])cc2S(=O)(=O)Nc2ccc(C)cc2C)cc1,0,-12,27,-2,42*
CCOC(=O)c1csc(NC(=O)c2cc(=O)c3ccccc3o2)n1,6,2,3,3,3
CCNC(=O)C1(C)CCN(C(=O)c2ccc(C#N)cc2)C1 (stereo not given),/,/,21,/,1
CCCN1CCN(C(=O)C(NC(=O)c2ccco2)C(C)C)CC1 (stereo not given),1,2,16,-7,3
Cc1cc(NS(=O)(=O)c2ccc(Nc3nc(-c4sc(NC(=O)c5ccccc5)nc4C)cs3)cc2)no1,72*,65*,/,43,/
CCCc1nc2c(=O)n(C)c(=O)nc-2n(C)n1,/,/,120*,/,34*
CC(=O)NN1C(=O)/C(=C\c2ccc(Br)o2)SC1=S,-7,5,29,9,55*
